The values that follow come from ChEMBL document CHEMBL1153414, “Discovering potent inhibitors against the beta-hydroxyacyl-acyl carrier protein dehydratase (FabZ) of Helicobacter pylori: structure-based design, synthesis, bioassay, and crystal structure determination” (J Med Chem, 2009).

The test system of assay [1] is Helicobacter pylori. The assay is described as follows: Inhibition of Helicobacter pylori FabZ at 50 uM. A digest of the protocol:
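HpFabZ activity read spectrophotometrically as the A260 decrease during crotonoyl-CoA conversion to β-hydroxybutyryl-CoA. Single inhibitor level of 50 µM, compound in 1% DMSO preincubated with enzyme for 1 h before assay start.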

Assay [2] deals with Helicobacter pylori. The assay is described as follows: Antimicrobial activity against Helicobacter pylori ATCC 43504 by standard agar dilution method. The format is functional. A digest of the protocol: (§1)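 Inoculum: H. pylori swabbed into sterile saline to 2.0 McFarland turbidity. Plates incubated at 37 °C under microaerobic gas (85% N₂, 10% CO₂, 5% O₂), read after 3 days. Compound-free agar as control.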

Assay [3] deals with Helicobacter pylori. The experiment in a line: Antimicrobial activity against Helicobacter pylori SS1 by standard agar dilution method. The format is functional. In outline: as §1
Assay [4] can be described thus: Inhibition of Helicobacter pylori FabZ. A digest of the protocol:
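Spectrophotometric HpFabZ assay following the drop in A260 as crotonoyl-CoA converts to β-hydroxybutyryl-CoA. Compounds in 1% DMSO preincubated with enzyme 1 h before starting the reaction. IC50 from logistic fit of dose-response inhibition data. Means of three determinations.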

Values after ≈ are worked out from the molar mass of the structure shown. Active and inactive are the calls of the source. Some results are limits rather than exact numbers.

In turn, `O=C(N/N=C/c1cc(Br)c(O)c(Br)c1O)c1ccc(Br)cc1` showed an inhibition in the assay on Helicobacter pylori [1] of 94.2%. The MIC against Helicobacter pylori [2] and with Helicobacter pylori [3] was 100 µg/mL (≈ 203 µM) each time. The molecule `O=C(N/N=C/c1ccc(O)cc1O)c1cccnc1` showed an inhibition in the assay with Helicobacter pylori [1] of 25.6%.

The molecule `O=C(N/N=C/c1cc(Br)c(O)c(Br)c1)c1cccnc1` had an inhibition in the assay with Helicobacter pylori [1] of 62.1%. On to `O=C(N/N=C/c1cc(Br)c(O)c(Br)c1O)c1ccc2cc(O)ccc2c1`, for which the IC50 in assay [4] was 8.77 µM. The MIC against Helicobacter pylori [2] and against Helicobacter pylori [3] was 100 µg/mL (≈ 208 µM) throughout.

`O=C(N/N=C/c1cc(Br)c(O)c(Br)c1O)c1cccs1` came in with an inhibition with Helicobacter pylori [1] of 72%. On to `CC(C)(C)c1ccc(C(=O)N/N=C/c2cc(Br)c(O)c(Br)c2O)cc1`, for which, in the assay on Helicobacter pylori [1], the inhibition was determined as 74.4%. Besides, the results for the MIC in the assay on Helicobacter pylori [2] and with Helicobacter pylori [3] were 100 µg/mL (≈ 213 µM) and 50 µg/mL (≈ 106 µM), respectively. `COCCN1C(=O)/C(=C\c2ccc(-c3ccc(Cl)c(C(=O)OC)c3)o2)S/C1=N/c1cccc(C(F)(F)F)c1` gave an inhibition in the assay with Helicobacter pylori [1] of 19.9%. Take `O=C(N/N=C/c1cc(Br)c(O)c(Br)c1O)c1ccc(Cl)cc1`: in the assay on Helicobacter pylori [1], the inhibition is 93.8%. Besides, the MIC in the assay with Helicobacter pylori [2] and with Helicobacter pylori [3] was greater than 100 µg/mL in each case.

For `COC(=O)c1cc(-c2ccc(/C=C3/S/C(=N/c4ccccc4)N(CCN4CCCC4)C3=O)o2)ccc1Cl`, the inhibition entry in the assay with Helicobacter pylori [1] was “inactive”. Still for that read-out and setting: under `COCCN1C(=O)/C(=C\c2ccc(-c3ccc(Cl)c(C(=O)OC)c3)o2)S/C1=N/c1ccc(F)cc1` stands “inactive”; under `COCCN1C(=O)/C(=C\c2ccc(-c3ccc(Cl)c(C(=O)OC)c3)o2)S/C1=N/c1ccc(Br)cc1`, “inactive”; under `COCCN1C(=O)/C(=C\c2ccc(-c3ccc(Cl)c(C(=O)OC)c3)o2)S/C1=N/c1ccc(OC)cc1`, “inactive”. Molecule `O=C(N/N=C/c1cc(Br)c(O)c(Br)c1O)c1cc2ccccc2cc1O` displayed an IC50 in assay [4] of 0.86 µM. For the same molecule, the MIC with Helicobacter pylori [2] and in the assay on Helicobacter pylori [3] was 100 µg/mL (≈ 208 µM) in each case. Molecule `O=C(N/N=C/c1cc(Br)c(O)c(Br)c1O)c1ccc2ccccc2c1` came in with an inhibition in the assay with Helicobacter pylori [1] of 92.6%. Moreover, the MIC came to 100 µg/mL (≈ 215 µM) in the assay on Helicobacter pylori [2] and 50 µg/mL (≈ 108 µM) with Helicobacter pylori [3]. `O=C(N/N=C/c1cc(Br)c(O)c(Br)c1O)c1cccnc1`: the inhibition in the assay on Helicobacter pylori [1] came out at 71.4%. The molecule also had an IC50 in assay [4] of 39.8 µM. `O=C(N/N=C/c1cc(Br)c(O)c(Br)c1O)c1cc(C(F)(F)F)cc(C(F)(F)F)c1` returned an IC50 in assay [4] of 2.13 µM. Besides, the values for the MIC in the assay with Helicobacter pylori [2] and in the assay on Helicobacter pylori [3] were 50 µg/mL (≈ 90.9 µM) and 100 µg/mL (≈ 182 µM), respectively. On to `COCCN1C(=O)/C(=C\c2ccc(-c3ccc(Cl)c(C(=O)OC)c3)o2)S/C1=N/c1ccccc1Br`, for which the inhibition entry in the assay with Helicobacter pylori [1] is “inactive”. On the same count and under the same terms, the value for `COCCN1C(=O)/C(=C\c2ccc(-c3ccc(Cl)c(C(=O)OC)c3)o2)S/C1=N/c1ccccc1` was “inactive”; that for `COc1ccc(C(=O)N/N=C/c2cc(Br)c(O)c(Br)c2O)cc1` was 81.4%.

`CC(=O)N/N=C/c1cc(Br)c(O)c(Br)c1O` gave an inhibition in the assay on Helicobacter pylori [1] of 15.2%. On the same count and under the same terms, under `COCCN1C(=O)/C(=C\c2ccc(-c3ccc(Cl)c(C(=O)OC)c3)o2)S/C1=N/c1cccc(OC)c1` stands 12.6%. `O=C(N/N=C/c1cc(Br)c(O)c(Br)c1O)c1cccc(Br)c1` displayed an inhibition with Helicobacter pylori [1] of 96%. Also, the MIC against Helicobacter pylori [2] and against Helicobacter pylori [3] was 100 µg/mL (≈ 203 µM) each time. With `O=C(N/N=C/c1cc(Br)c(O)c(Br)c1O)c1ccc2ccccc2c1O`, the inhibition in the assay with Helicobacter pylori [1] was 87%. In assay [4], this molecule registered a half-maximal inhibitory concentration (IC50) of 1.97 µM. For the same molecule, the MIC against Helicobacter pylori [2] and against Helicobacter pylori [3] was 100 µg/mL (≈ 208 µM) each time. As to `COCCN1C(=O)/C(=C\c2ccc(-c3ccc(Cl)c(C(=O)O)c3)o2)S/C1=N/c1ccc(OC)cc1`, the inhibition with Helicobacter pylori [1] came to 15.4%. The same measure, in the same setting: the value for `COCCN1C(=O)/C(=C\c2ccc(-c3ccc(Cl)c(C(=O)OC)c3)o2)S/C1=N/c1cccc(Br)c1` was 12%. Same read-out and setting: the value for `COCCN1C(=O)/C(=C\c2ccc(-c3cc(C(=O)OC)ccc3Cl)o2)S/C1=N/c1ccccc1` was “inactive”. The same measure, in the same setting: under `O=C(N/N=C/c1ccc(O)cc1)c1cccnc1` stands 15.1%.

In the assay with Helicobacter pylori [1], `COCCN1C(=O)/C(=C\c2ccc(-c3ccc(Cl)c(C(=O)O)c3)o2)S/C1=N/c1ccc2ccccc2c1` gave an inhibition of 32.2%. Same read-out and setting: under `CCN(CC)CCN1C(=O)/C(=C\c2ccc(-c3ccc(Cl)c(C(=O)OC)c3)o2)S/C1=N/c1ccccc1` stands “inactive”. The same measure, in the same setting: the value for `O=C(Cc1ccc(O)cc1)N/N=C/c1cc(Br)c(O)c(Br)c1O` was 50%; that for `COCCN1C(=O)/C(=C\c2ccc(-c3ccc(Cl)c(C(=O)OC)c3)o2)S/C1=N/c1cccc(F)c1` was “inactive”; that for `O=C(N/N=C/c1cc(Br)c(O)c(Br)c1O)c1ccncc1` was 36.4%. Molecule `COc1c(Br)cc(/C=N/NC(=O)c2cccnc2)c(OC)c1Br` gave an inhibition with Helicobacter pylori [1] of 64.4%. Take `COC(=O)c1cc(-c2ccc(/C=C3/S/C(=N/c4ccccc4)N(CCCN(C)C)C3=O)o2)ccc1Cl`: the inhibition entry in the assay with Helicobacter pylori [1] was “inactive”. On the same count and under the same terms, under `COCCN1C(=O)/C(=C\c2ccc(-c3ccc(Cl)c(C(=O)OC)c3)o2)S/C1=N/c1ccccc1OC` stands “inactive”. In assay [4], `O=C(N/N=C/c1cc(Br)c(O)c(Br)c1O)c1ccc2cc(Br)ccc2c1` had an IC50 of 3.55 µM. Besides, the MIC was 100 µg/mL (≈ 184 µM) in the assay on Helicobacter pylori [2] and 50 µg/mL (≈ 92.1 µM) in the assay on Helicobacter pylori [3]. For `COCCN1C(=O)/C(=C\c2ccc(-c3ccc(Cl)c(C(=O)OC)c3)o2)S/C1=N/c1ccc(C(F)(F)F)cc1`, the inhibition entry in the assay with Helicobacter pylori [1] is “inactive”. As for `O=C(N/N=C/c1cc(Br)c(O)c(Br)c1O)c1ccc2c(c1)Cc1ccccc1-2`, the IC50 in assay [4] worked out at 3.75 µM. For the same molecule, the MIC in the assay with Helicobacter pylori [2] turned out to be 50 µg/mL (≈ 99.6 µM); in the assay with Helicobacter pylori [3], 100 µg/mL (≈ 199 µM). In the case of `COCCN1C(=O)/C(=C\c2ccc(-c3ccc(Cl)c(C(=O)O)c3)o2)S/C1=N/c1ccccc1`, in the assay on Helicobacter pylori [1], the inhibition turned out to be 63.9%. The molecule `O=C(N/N=C/c1cc(Br)c(O)c(Br)c1O)c1ccc(Oc2ccccc2)cc1` gave an IC50 in assay [4] of 12.8 µM. The MIC result in the assay on Helicobacter pylori [2] and in the assay on Helicobacter pylori [3] was “inactive” throughout.

As for `O=C(N/N=C/c1cc(Br)c(O)c(Br)c1O)c1ccco1`, the inhibition in the assay with Helicobacter pylori [1] turned out to be 39.4%.

In the case of `COCCN1C(=O)/C(=C\c2ccc(-c3ccc(Cl)c(C(=O)OC)c3)o2)S/C1=N/c1ccccc1C(F)(F)F`, the inhibition entry with Helicobacter pylori [1] was “inactive”. The same measure, in the same setting: under `COCCN1C(=O)/C(=C\c2ccc(-c3ccc(Cl)cc3)o2)S/C1=N/c1ccccc1` stands “inactive”. On the same count and under the same terms, the value for `O=C(N/N=C/c1cc(Br)c(O)c(Br)c1O)c1cccc(F)c1` was 23.3%; that for `COCCN1C(=O)/C(=C\c2ccc(-c3ccc(Cl)c(C(=O)OC)c3)o2)S/C1=N/c1ccccc1F` was 10%. For the molecule `O=C(N/N=C/c1cc(Br)c(O)c(Br)c1O)c1ccc(F)cc1`, in the assay with Helicobacter pylori [1], the inhibition came to 85%. The molecule also returned an IC50 in assay [4] of 6.43 µM. `O=C(N/N=C/c1cc(Br)c(O)c(Br)c1O)c1ccc(-c2ccc(O)cc2)cc1` came in with an IC50 in assay [4] of 42.7 µM. Further, the MIC against Helicobacter pylori [2] and against Helicobacter pylori [3] was greater than 100 µg/mL each time. Regarding `O=C(N/N=C/c1cc(Br)c(O)c(Br)c1O)c1ccccc1`, the inhibition in the assay with Helicobacter pylori [1] amounted to 38.8%.

For orientation: inhibition means how much of the control response was suppressed. Usually MIC stands for the smallest concentration in the dilution series that meets the test's criterion for growth inhibition. The term IC50 denotes the midpoint of a concentration-inhibition curve.
